In ChEMBL document CHEMBL3352174, “Identification of a New RXRα Antagonist Targeting the Coregulator-Binding Site” (ACS Med Chem Lett, 2014):
The source made the active and inactive calls. The rule behind the calls is not given here.

Legend:
[1] = target: T1, Retinoic acid receptor RXR-alpha (Homo sapiens) (UniProt P19793); assay: Antagonist activity against RXRalpha in TNFalpha-stimulated human A549 cells assessed as inhibition of AKT phosphorylation at 5 and 10 uM pre-treated for 24 hrs before TNFalpha addition in presence of RXRalpha siRNA by Western blotting method; assay type: cell-based
T1 sequence (whole entry): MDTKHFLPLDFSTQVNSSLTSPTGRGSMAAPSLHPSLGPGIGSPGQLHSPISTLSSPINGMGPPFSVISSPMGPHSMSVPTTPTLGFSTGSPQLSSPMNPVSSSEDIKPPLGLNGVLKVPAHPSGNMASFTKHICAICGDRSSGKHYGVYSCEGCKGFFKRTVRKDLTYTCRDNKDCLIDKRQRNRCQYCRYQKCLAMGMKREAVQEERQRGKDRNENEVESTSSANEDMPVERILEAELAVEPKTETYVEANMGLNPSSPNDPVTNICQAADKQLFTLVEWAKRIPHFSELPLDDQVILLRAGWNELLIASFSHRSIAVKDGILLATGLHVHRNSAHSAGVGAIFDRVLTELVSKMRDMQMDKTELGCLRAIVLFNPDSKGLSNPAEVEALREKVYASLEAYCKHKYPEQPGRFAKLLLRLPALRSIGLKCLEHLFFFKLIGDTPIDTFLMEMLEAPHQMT
Method in brief: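 A549 cells were transfected with RXRα siRNA or control siRNA for 48 h. They were then treated with compound for 24 h, followed by TNFα (20 ng/mL) for 30 min. Lysates were analyzed by Western blot for AKT activation and PARP cleavage.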

HepG2 [2] = assay: Induction of apoptosis in human HepG2 cells assessed as PARP cleavage at 5 and 10 uM by immunoblotting method; assay type: functional, cell-based
Method in brief: (§1)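 A549 or HepG2 cells were treated with compound for 24 h, with or without subsequent TNFα (20 ng/mL) for 30 min. Lysates were immunoblotted for PARP cleavage as the apoptosis marker. One of three to five similar experiments shown.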

[3] = target: T1, Retinoic acid receptor RXR-alpha (Homo sapiens); assay: Antagonist activity against RXRalpha in human pancreatic cancer cells assessed as inhibition of AKT phosphorylation at 5 and 10 uM after 24 hrs by Western blotting method; assay type: cell-based; settings: Cancer cell lines
HepG2 [4] = assay: Induction of apoptosis in TNFalpha-stimulated human HepG2 cells assessed as PARP cleavage at 5 and 10 uM pre-treated for 24 hrs before TNFalpha addition by immunoblotting method; assay type: functional, cell-based; method in brief: as §1
[5] = target: T1, Retinoic acid receptor RXR-alpha (Homo sapiens); assay: Antagonist activity against Myc-tagged RXRalpha ligand binding domain (unknown origin) expressed in human MCF7 cells assessed as inhibition of 9-cis-RA-induced receptor transactivation at 10 uM after 18 hrs by luciferase reporter gene based mammalian one-hybrid assay; assay type: cell-based
Method in brief: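 MCF-7 cells co-transfected with pG5-Luc reporter and pBind-RXRα-LBD. […] Read-out was dual-luciferase, with firefly normalized to Renilla for transfection efficiency. Single-concentration tests used 10 μM. Mean ± SD.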

[6] = target: T1, Retinoic acid receptor RXR-alpha (Homo sapiens); assay: Antagonist activity against RXRalpha in TNFalpha-stimulated human A549 cells assessed as inhibition of AKT phosphorylation at 5 and 10 uM pre-treated for 24 hrs before TNFalpha addition by Western blotting method; assay type: cell-based
Method in brief: (§2)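 A549 or HepG2 cells were exposed to compound for 24 h, then with or without TNFα (20 ng/mL) for 30 min more. Lysates were immunoblotted for AKT activation. One of three to five similar experiments shown.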

[7] = target: T1, Retinoic acid receptor RXR-alpha (Homo sapiens); assay: Antagonist activity against RXRalpha in human PC3 cells assessed as inhibition of AKT phosphorylation at 5 and 10 uM after 24 hrs by Western blotting method; assay type: cell-based; settings: PC-3
[8] = target: T2, Retinoic acid receptor gamma (Homo sapiens) (UniProt P13631); assay: Antagonist activity against RARgamma ligand binding domain (unknown origin) expressed in human MCF7 cells assessed as inhibition of ATRA-induced receptor transactivation at 10 uM after 18 hrs by luciferase reporter gene based mammalian one-hybrid assay; assay type: cell-based
T2 sequence (whole entry): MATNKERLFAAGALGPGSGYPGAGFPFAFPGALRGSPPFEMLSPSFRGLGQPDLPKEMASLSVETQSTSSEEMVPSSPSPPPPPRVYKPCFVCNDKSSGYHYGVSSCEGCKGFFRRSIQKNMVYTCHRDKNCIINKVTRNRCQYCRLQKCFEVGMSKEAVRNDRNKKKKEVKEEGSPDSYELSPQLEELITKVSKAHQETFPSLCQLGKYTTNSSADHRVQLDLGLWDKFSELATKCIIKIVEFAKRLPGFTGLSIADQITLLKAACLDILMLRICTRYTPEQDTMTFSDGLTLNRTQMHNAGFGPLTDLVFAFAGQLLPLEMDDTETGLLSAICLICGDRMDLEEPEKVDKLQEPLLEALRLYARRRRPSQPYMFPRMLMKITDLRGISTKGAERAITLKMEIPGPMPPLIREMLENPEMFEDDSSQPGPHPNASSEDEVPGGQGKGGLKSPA
Method in brief: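 MCF-7 cells co-transfected with pG5-Luc and the pBind-LBD fusion: Nur77, RARγ or ER. Agonists were all-trans-RA 10⁻⁷ M for RARγ and Nur77, and propyl pyrazole triol 10 μM for ER. Compound at 10 μM for 18 h. Dual-luciferase read-out normalized to Renilla. Mean ± SD.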

[9] = target: Retinoic acid receptor alpha/Retinoid X receptor alpha (Homo sapiens) (UniProt P10276+P19793); assay: Antagonist activity against RXRalpha/RARalpha ligand binding domain (unknown origin) expressed in human HEK293T cells assessed as inhibition of 9-cis-RA/T09-induced receptor transactivation at 2 and 10 uM after 18 hrs by luciferase reporter gene based mammalian one-hybrid assay; assay type: cell-based; settings: HEK-293T
[10] = target: T1, Retinoic acid receptor RXR-alpha (Homo sapiens); assay: Antagonist activity against RXRalpha in TNFalpha-stimulated human HepG2 cells assessed as inhibition of AKT phosphorylation at 5 and 10 uM pre-treated for 24 hrs before TNFalpha addition by Western blotting method; assay type: cell-based; method in brief: as §2
[11] = target: T1, Retinoic acid receptor RXR-alpha (Homo sapiens); assay: Antagonist activity against RXRalpha in human A549 cells assessed as inhibition of AKT phosphorylation at 5 and 10 uM after 24 hrs by Western blotting method; assay type: cell-based; method in brief: as §2

inhibition [1]: inactive
inhibition [3]: Active
inhibition [5]: Active
inhibition [6]: Active
inhibition [7]: Active
inhibition [8]: Active
inhibition [9]: inactive
inhibition [10]: Active
inhibition [11]: Dose-dependent effect
SMILES: Cc1cc(=O)oc2c(/C=N/NC(=O)CSc3nc4ccccc4s3)c(O)ccc12
Activity (HepG2 [2]): Active
Activity (HepG2 [4]): Active
